Rtt109 Vps75: C. albicans Rtt109 histone acetyltransferase inhibition. 330,000 tested, 0.16% active. inhibition, % at 34.9 µM. Q5AAJ8. purified Rtt109/Vps75, ThioGlo CoA-SH fluorescence, 4 h;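 active means inhibition of at least 50% in every replicate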
HIV Env fusion: HIV envelope-mediated fusion inhibition; HeLa-JRFL Env/CEM21 cell fusion, luciferase; inhibition, % at 12.3 µM; 360,000 tested, 1.1% active; AID 651610;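 active means mean replicate inhibition score of at least 50 and every replicate individually at or above 50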;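 further: 0% = plate neutral controls and 100% = maraviroc near 300 nM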
PglD DTNB: inhibitors of Campylobacter jejuni PglD acetyltransferase. purified PglD enzyme, DTNB colorimetric CoA detection. AID 602405. inhibition, % at 12.5 µM. 360,000 tested, 0.098% active; in the data active means inhibition above about 16%, passing the limit was not always enough
N-glyco inh: N-linked glycosylation inhibition | D54 ERlucT glycosylation luciferase reporter, 24 h; percent of 100 nM tunicamycin response | reporter increase, % at 12.5 µM | 360,000 tested, 0.23% active | AID 588692;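 active means mean luciferase reporter signal, scaled so untreated is 0 and the glycosylation-blocking control 100, at or above a set limit in every replicate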;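 further: luciferase carries N-glycosylation sites so blocking glycosylation raises the light; 0% = median of neutral control wells and 100% = median of 100 nM tunicamycin wells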
SR-BI DiI inh: inhibitors of mouse SR-BI mediated HDL lipid uptake; ldlA[mSR-BI] CHO cells, DiI-HDL uptake fluorescence, 3 h; 320,000 tested, 0.96% active; Q61009; inhibition, % at 12.5 µM;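 active means mean replicate inhibition of at least 70% and a set share of replicates each scoring 70 or more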;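 further: 0% = median of neutral control wells and 100% = median of positive control wells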
Target sequence (Q61009 whole entry, looked up): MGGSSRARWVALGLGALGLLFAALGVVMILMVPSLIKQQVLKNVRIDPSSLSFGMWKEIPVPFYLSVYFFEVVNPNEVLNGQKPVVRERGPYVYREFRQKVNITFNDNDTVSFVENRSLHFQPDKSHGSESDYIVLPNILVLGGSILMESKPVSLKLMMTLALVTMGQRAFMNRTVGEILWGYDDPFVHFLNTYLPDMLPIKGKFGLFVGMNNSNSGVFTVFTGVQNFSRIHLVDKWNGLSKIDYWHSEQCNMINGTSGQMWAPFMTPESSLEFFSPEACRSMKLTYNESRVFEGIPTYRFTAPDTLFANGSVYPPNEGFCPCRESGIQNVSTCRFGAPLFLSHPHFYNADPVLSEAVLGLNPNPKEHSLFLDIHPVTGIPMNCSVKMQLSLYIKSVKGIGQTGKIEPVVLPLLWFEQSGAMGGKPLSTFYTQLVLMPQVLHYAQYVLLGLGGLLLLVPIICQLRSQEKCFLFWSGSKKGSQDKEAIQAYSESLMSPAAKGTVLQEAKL
SR-BI uptake up: activators of SR-BI mediated HDL lipid uptake. CHO ldlA[mSR-BI] cells, DiI-HDL uptake fluorescence, 3 h; 100 = double the neutral-control signal. activation, % at 12.5 µM. 320,000 tested, 0.096% active. AID 504775;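 active means mean replicate activation of at least 60% and every replicate at or above 60%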;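 further: 0% = median plate neutral-control signal and 100% = twice that signal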
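Test system: SR-BI-overexpressing, LDLR-lacking CHO cells; Also added: labelled HDL, 10 µg/mL; Measured by: bottom-read cell fluorescence after medium removal, ex 550/em 595 nm; Timing: 3 h uptake period with compound, 37 °C; Buffer or medium: F12, 0.5% BSA, 25 mM HEPES; Doses: single compound concentration, delivered by pin transfer.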
DiI quench: DiI fluorescence quenching in cell-free counter-screen. shares compounds with SR-BI DiI inh. 470 tested, 20% active. cell-free DiI-HDL fluorescence quenching, 30 min. AC50, µM (doses to about 35 µM), without a hit: at the highest dose activity change, negative = quenching;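 active means quenching, a falling signal, with AC50 below a set limit tied to the top valid dose, actives reach about 32 µM in these data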
The depositor's hits bear a star; ? = inconclusive; · = not tested or not shown; [ ] = remark or other dose. Most compounds without a hit are left out; they make up all but 1.9% or so of the library.

SMILES	Rtt109 Vps75	HIV Env fusion	PglD DTNB	N-glyco inh	SR-BI DiI inh	SR-BI uptake up	others
COc1cc(/C=C\C(=O)NCc2ccc3c(c2)cc(C)n3C)cc(OC)c1OC	-2	-102	-1	2	78*	-78	DiI quench=-4%
O=C(O)c1cc(N2C(=O)C=CC2=O)cc(N2C(=O)C=CC2=O)c1	-6	·	18	1	-9	9	DiI quench=-3%
CCOC(=O)N1CCN(C(=O)C2CCN(C(=O)Nc3ccccc3)CC2)CC1	-18	-13	·	0	74*	-74	DiI quench=-1%
CCOc1ccc(C2NC(=O)C(C#N)=C(S)N2c2ccc(OC)cc2)cc1OC (stereo not given)	144*	·	1	-1	2	-2
CN(CC(=O)Nc1ccccc1Br)C(=O)c1cccc(S(=O)(=O)N2CCc3ccccc32)c1	1	7	-1	-7	82*	-82
O=C1[C@@H]2Cc3c([nH]c4ccccc34)C(c3ccccc3)N2C(=O)CN1C1CC1 (stereo not given in full)	1	19	-5	1	34	-34
COC(=O)[C@]12C[C@H](CC(=O)NCc3cccc(C(F)(F)F)c3)C(=O)N(Cc3ccc4c(c3)OCO4)C1=C[C@H](C(C)(C)C)O[C@@H]2C	·	59*	·	·	·	·
Cc1ccc(C(CCNC(C)c2cccs2)c2ccco2)cc1 (stereo not given)	-5	66*	·	-4	3	-3
COc1ccccc1CNC(=O)C1CCC(CNC(=O)[C@@H]2Cc3ccccc3CN2)CC1 (stereo not given in full)	12	-5	-1	-1	77*	-77	DiI quench=-5%
C[C@H](CO)N1C[C@H](C)[C@H](CN(C)C(=O)Nc2ccc(C(F)(F)F)cc2)OCCCC[C@H](C)Oc2ccc(NC(=O)c3ccccc3)cc2C1=O	·	-14[16.7 µM]	0	·	·	·
CCCn1c(=O)[nH]c(=O)c2c1nc(-c1ccc(OC(F)(F)C(F)C(F)(F)F)cc1)n2CCOC (stereo not given)	-14	·	2	3	75*	-75	DiI quench=-1%
C[C@H]1CN([C@@H](C)CO)C(=O)c2cccc(NC(=O)c3ccncc3)c2O[C@@H]1CN(C)Cc1ccc(Oc2ccccc2)cc1	·	·	-2	·	·	·
COCCCN(C(=O)c1ccco1)c1nc(-c2ccc(OC)cc2)cs1	-3	34	5	0	111*	-111	DiI quench=-1%
CC(=O)c1c(C)[nH]c(C(=O)Nc2ccc(C)c(S(=O)(=O)Nc3ccc(C)cc3C)c2)c1C	-2	-11	-2	4	83*	-83	DiI quench=11%
COc1ccc(OC)c(C2=Nn3c(nnc3-c3ccco3)SC2)c1	6	41	2	3	9	-9
COc1ccc2c(c1)c[n+](C)c1c3cc(OC)c(OC)cc3ccc21	·	-167	·	·	·	·
C[C@@H]1CCCCO[C@@H](CN(C)C(=O)Nc2cccc3ccccc23)[C@H](C)CN([C@H](C)CO)C(=O)c2cc(NC(=O)Nc3ccc(C(F)(F)F)cc3)ccc2O1	·	37[16.7 µM]	-1	·	·	·
CCC(C)(C)NC(=O)C(c1ccc(C)cc1)N(Cc1cccs1)C(=O)c1ccc2c(c1)OCCO2 (stereo not given)	·	·	1	-7	77*	-77	DiI quench=6%
COC(=O)C[C@@H]1CC[C@H]2[C@H](COc3ccc(NC(=O)Nc4ccccc4C)cc3C(=O)N2C)O1	·	-4[16.7 µM]	-1	·	·	·
OC1CCN(c2cc(-c3ccccc3)nc3cc(-c4ccc(F)cc4)nn23)CC1	-5	21	·	-1	72*	-72	DiI quench=6%
CC(C)[C@H](NC(=O)c1ccco1)C(=O)OCC(=O)c1ccc2c(c1)NC(=O)CO2	·	17	·	3	-20	20	DiI quench=-5%
COc1cc(NC(=O)c2cc(-n3cnnc3)ccc2Cl)cc(OC)c1	6	·	-5	0	44	-44	DiI quench=-2%
O=C(N/N=C/c1ccncc1)c1cccc(NC(=O)c2ccc(Cl)cc2)c1	0	30	·	-2	62	-62
CCCNC(=O)[C@@H]1[C@@H](CO)[C@@H]2Cn3c(ccc(/C=C/c4ccccc4)c3=O)[C@H]1N2C(=O)c1ccccc1	·	·	1	·	·	·
COc1ccccc1C(=O)NCCn1cc(SCC(=O)Nc2nnc(C)s2)c2ccccc21	4	·	2	1	44	-44	DiI quench=0%
SMILES	Rtt109 Vps75	HIV Env fusion	PglD DTNB	N-glyco inh	SR-BI DiI inh	SR-BI uptake up	others
COCC(=O)N(C)C[C@H]1Oc2cc(-c3ccc(C)cc3)ccc2S(=O)(=O)N([C@@H](C)CO)C[C@@H]1C	·	-7[16.7 µM]	-3	·	·	·
O=C1C2CCCN2C(=O)N1CCCN1CCN(c2ccc([N+](=O)[O-])cc2)CC1 (stereo not given)	-3	-1	-3	-1	94*	-94	DiI quench=-2%
N#C/C(=C\c1ccc(N2CCCCC2)o1)C(=O)Nc1cccc(Br)c1	14	-66	·	-7	99*	-99
CCN1C(=O)[C@H]2[C@H]3CN=C(SCc4ccccc4)N3[C@@](C)(C(=O)OC)[C@H]2C1=O	2	-18	-10	1	-19	19
CC(C)CC#Cc1cnc2c(c1)C(=O)N([C@@H](C)CO)C[C@@H](C)[C@@H](CN(C)Cc1ccc3c(c1)OCO3)O2	·	15[16.7 µM]	0	·	·	·
COc1cc(/C=C2\SC(=S)N(CCC(=O)Nc3cccc(O)c3)C2=O)cc(OC)c1OC	-3	2	-6	-7	40	-40
CC(=O)N1[C@H](CO)[C@H](c2ccc(C3=CCCC3)cc2)[C@@H]1CNC(=O)CN(C)C	·	·	0	·	·	·
COCCCN1CC(=O)N2C(c3ccccc3)c3[nH]c4ccccc4c3C[C@H]2C1=O (stereo not given in full)	-12	0	-2	1	21	-21
Cc1ccc(CNC(=O)c2ccc(N3CCC4(CC3)CC(c3cccc(Br)c3)=NO4)c([N+](=O)[O-])c2)cc1	1	·	5	-5	81*	-81	DiI quench=-2%
CCOc1ccc(C(=O)Nc2ccc(S(=O)(=O)N3C[C@@H]4C[C@@H](C3)c3cccc(=O)n3C4)cc2)cc1	-8	·	6	-9	75*	-75	DiI quench=-1%
Cc1ccccc1-c1cc(C(=O)NCc2cccc(Br)c2)nn1CC1CC(c2cccc([N+](=O)[O-])c2)=NO1 (stereo not given)	0	-10	3	-5	34	-34	DiI quench=-1%
Cc1c(C(=O)O)oc2c(F)cccc12	1	-2	1	3	-6	6
COC(=O)[C@]1(C)N[C@H](CN(C)C(=O)Nc2ccc(C)cc2)[C@@H]2C(=O)N(Cc3ccccc3)C(=O)[C@@H]21	1	64*	1	2	1	-1
Cc1ccc(-n2nc(C)c3c(C(=O)OCC(=O)N(C)C4CCS(=O)(=O)C4)cc(-c4ccccc4)nc32)cc1 (stereo not given)	10	-19	·	3	?	-70	DiI quench=?
Cc1ccccc1NC(=O)N(CCc1nc2ccccc2[nH]1)Cc1ccccc1	6	·	11	-1	96*	-96	DiI quench=6%
